Measured values reported in ChEMBL document CHEMBL5661974, “Pharmacologic characterization of a potent inhibitor of class I phosphatidylinositide 3-kinases” (Cancer Res, 2007).
pIC50: −log10 of the molar value. Activity calls are given as the source filed them. The calls are words filed in the database; no cut-off is given here.

What was measured:
[1] = system: U-87 MG; assay: Inhibition of recombinant PI3K in human U-87MG cells assessed as phosphorylation of AKT at ser473 at 5 times of GI50 concentration within 15 mins treatment by immunoblot analysis; format: cell-based
[2] = Inhibition of recombinant PI3K in human U2OS cells expressing GFP-tagged FKHR assessed as redistribution of cytoplasm to the nucleus before IGF-1 stimulation by fluorescence assay; format: cell-based
Summary of the method: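 U2OS cells expressing GFP-FKHR, cultured in 0.7% serum, treated with inhibitor before IGF-1 stimulation. Nuclear redistribution of GFP was monitored by automated fluorescence imaging, and IC50 was taken from concentration-response curves; Z' above 0.5.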

[3] = AUClast in BALB/C mouse plasma at 2.5 mg/kg, iv by LC-MS/MS analysis; format: ADME, organism-based
Summary of the method: (§1)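 Female BALB/c mice, 6–8 weeks old, given 2.5 mg/kg i.v. in 10% DMSO, 0.5% Tween 20 in saline. Plasma came from serial bleeds; tissues were homogenized in 2 or 3 volumes PBS. Samples were methanol-precipitated with an analogue internal standard, then LC-MS/MS by multiple reaction monitoring against an 8-point external calibration of 2–20,000 nmol/L. Parameters came from WinNonlin noncompartmental analysis, model 201 for plasma and model 200 for tissues.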

[4] = AUClast in BALB/C mouse kidney at 2.5 mg/kg, iv by LC-MS/MS analysis; format: ADME, organism-based; summary of the method: as §1
[5] = AUClast in BALB/C mouse plasma at 50 mg/kg, ip by LC-MS/MS analysis; format: ADME, organism-based; conditions: in vivo
Summary of the method: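 Female BALB/c mice, 6–8 weeks old, dosed i.p. at 50 mg/kg in 20% […] β-cyclodextrin in saline, 0.1 mL/10 g. Serial blood samples; plasma was methanol-precipitated with an analogue internal standard. LC-MS/MS multiple reaction monitoring, external calibration 2–20,000 nmol/L. Noncompartmental analysis, model 200.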

[6] = Half life in BALB/C mouse plasma at 2.5 mg/kg, iv by LC-MS/MS analysis; format: ADME, organism-based; summary of the method: as §1
[7] = Half life in BALB/C mouse spleen at 2.5 mg/kg, iv by LC-MS/MS analysis; format: ADME, organism-based; summary of the method: as §1
[8] = system: U-87 MG; assay: Antitumor activity against PTEN null human U-87MG cells xenografted female Ncr model assessed as T/C at 70 mg/kg, ip administered once a daily for 14 days relative to control; format: functional, U-87MG ATCC; conditions: time 14 day
[9] = system: HCT-116; assay: Antitumor activity against PIK3CA mutant human HCT-116 cells xenografted female Ncr model assessed as T/C at 30 mg/kg, ip administered twice a daily for 14 days relative to control; format: functional; conditions: time 14 day
[10] = system: MDA-MB-435; assay: Antitumor activity against ERB-B2 overexpressing human MDA-MB-435 cells xenografted female Ncr model assessed as T/C at 30 mg/kg, ip administered once a daily for 14 days relative to control; format: functional; conditions: time 14 day
[11] = system: U-87 MG; conditions: Homo sapiens, time 24.0 hrs
[12] = system: U-87 MG; conditions: Homo sapiens, time 4.0 hrs
[13] = system: OVCAR-3; conditions: Homo sapiens, dose 100.0 mg/kg, route ip
[14] = system: HCT-116; assay: Antitumor activity against PIK3CA mutant human HCT-116 cells xenografted female Ncr model assessed as body weight loss at 30 mg/kg, ip administered once a daily for 14 days relative to control; conditions: time 14 day

- pIC50 [2]: 7.52
- AUC(0-t) [3]: 0.624 µM·h
- AUC(0-t) [4]: 0.453 µM·h
- AUClast [5]: 20.459 µM·h
- half-life [6]: 0.7 h
- half-life [7]: 1.3 h
Structure (SMILES): Oc1cccc(-c2nc(N3CCOCC3)c3oc4ncccc4c3n2)c1 [PI-103]
- inhibition [1]: Active
- T/C [8]: 45.8%
- T/C [9]: 28%
- T/C [10]: 85%
- inhibition [11]: Active
- inhibition [12]: Active
- inhibition [13]: Active
- Body weight loss [14]: <15%
